Source: ChEMBL document CHEMBL3997768, “The synthesis and antistaphylococcal activity of dehydroabietic acid derivatives: modifications at C12 and C7” (2017)
Converted amounts (≈) assume the structure as drawn. The source made the active and inactive calls. The rule behind the calls is not given here.

What was measured:
Assay type in all cases: functional
[1] = system: Staphylococcus aureus; test: Antibacterial activity against linezolid-resistant Staphylococcus aureus NRS-271 containing phage type E-MRSA after 18 hrs by two fold serial dilution method; settings: NRS-271, 18 h
Outline: (§1)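 Strains grown overnight at 37 °C in TSB without antibiotic. Cultures were diluted 1000-fold, grown at 37 °C for 2–3 h to A600 0.6, then diluted 1:400 in fresh TSB. Equal volumes of bacteria and two-fold serial DMSO dilutions (final 0.39–50) were mixed. A600 was read after 18 h. MIC was the lowest concentration inhibiting growth. Run in triplicate, with vancomycin and tetracycline controls.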

[2] = system: Staphylococcus aureus; test: Antibacterial activity against erythromycin-resistant Staphylococcus aureus NRS-70 after 18 hrs by two fold serial dilution method; settings: NRS-70, 18 h; outline: as §1
[3] = system: Staphylococcus aureus; test: Antibacterial activity against oxacillin/tetracycline-resistant Staphylococcus aureus NRS-100 after 18 hrs by two fold serial dilution method; settings: NRS-100, 18 h; outline: as §1
[4] = system: Escherichia coli; test: Antibacterial activity against Escherichia coli AB1157 at 50 ug/ml after 18 hrs by two fold serial dilution method
Outline: (§2)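 Strains were grown overnight at 37 °C in TSB without antibiotic, diluted 1000-fold, and grown 2–3 h to A600 0.6. They were then diluted 1:400 in fresh TSB. Compounds in DMSO were two-fold serially diluted to a final 0.39–50 and mixed with an equal volume of bacteria. A600 was read after 18 h. MIC is the lowest concentration inhibiting growth. Triplicate; vancomycin and tetracycline were positive controls.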

[5] = system: Staphylococcus aureus; test: Antibacterial activity against gentamicin-resistant Staphylococcus aureus NRS-108 after 18 hrs by two fold serial dilution method; settings: NRS-108, 18 h; outline: as §1
[6] = system: Staphylococcus aureus; test: Antibacterial activity against Staphylococcus aureus Newman after 18 hrs by two fold serial dilution method; outline: as §2
[7] = system: Staphylococcus aureus; test: Antibacterial activity against aminoglycosides/tetracycline-resistant Staphylococcus aureus NRS-1 after 18 hrs by two fold serial dilution method; settings: NRS-1, 18 h; outline: as §1

**Q.** What does the source list for `CC(C)c1cc2c(cc1Br)[C@@]1(C)CCC[C@@](C)(C(=O)O)[C@@H]1C/C2=N\OCCCNC(=O)c1cc2ccccc2s1`?
**A.** MIC [1]: > 40 µM; MIC [2]: > 40 µM; MIC [3]: > 40 µM; Activity [4]: inactive; MIC [5]: > 40 µM; MIC [6]: 4 µM (≈ 2.5 µg/mL); MIC [7]: > 40 µM

**Q.** Which results are given for `CC(C)c1cc2c(cc1Br)[C@@]1(C)CCC[C@@](C)(C(=O)O)[C@@H]1C/C2=N\OCCCNC(=O)Cc1ccc(C(F)(F)F)cc1`?
**A.** MIC [1]: 4.8 to 9.59 µM (≈ 3.13 to 6.25 µg/mL); MIC [2]: 2.39 to 3.84 µM (≈ 1.56 to 2.5 µg/mL); MIC [3]: 4.8 to 9.59 µM (≈ 3.13 to 6.25 µg/mL); Activity [4]: inactive; MIC [5]: 2.39 to 3.84 µM (≈ 1.56 to 2.5 µg/mL); MIC [6]: 3.84 µM (≈ 2.5 µg/mL); MIC [7]: > 19.2 µM

**Q.** For `CC(C)c1cc2c(cc1Br)[C@@]1(C)CCC[C@@](C)(C(=O)O)[C@@H]1C/C2=N\OCCNC(=O)c1cc2ccccc2s1`, which MIC [1] is on record?
**A.** Its MIC is 2.05 to 2.55 µM (≈ 1.25 to 1.56 µg/mL).

**Q.** What about the MIC [2] of the same molecule?
**A.** Its MIC is 2.04 to 4.09 µM (≈ 1.25 to 2.5 µg/mL).

**Q.** What about the MIC [3] of the same molecule?
**A.** Its MIC is 2.55 to 4.09 µM (≈ 1.56 to 2.5 µg/mL).

**Q.** What about the Activity [4] of the same molecule?
**A.** Its Activity is “inactive”.

**Q.** What about the MIC [5] of the same molecule?
**A.** The MIC was 2.55 to 4.09 µM (≈ 1.56 to 2.5 µg/mL).

**Q.** And the MIC [6]?
**A.** Its MIC is 2.04 to 4.09 µM (≈ 1.25 to 2.5 µg/mL).

**Q.** And the MIC [7]?
**A.** Its MIC is 4.09 to 5.12 µM (≈ 2.5 to 3.13 µg/mL).

**Q.** For `CC(C)c1cc2c(cc1Br)[C@@]1(C)CCC[C@@](C)(C(=O)O)[C@@H]1C/C2=N\OCCCNC(=O)c1ccc(Cl)s1`, which MIC [1] is on record?
**A.** The MIC was 2.56 to 4.1 µM (≈ 1.56 to 2.5 µg/mL).

**Q.** And the MIC [2]?
**A.** The MIC was 2.56 to 4.1 µM (≈ 1.56 to 2.5 µg/mL).

**Q.** And the MIC [3]?
**A.** Its MIC is 5.13 µM (≈ 3.13 µg/mL).

**Q.** What about the Activity [4] of the same molecule?
**A.** The Activity was “inactive”.

**Q.** And the MIC [5]?
**A.** The MIC was 2.56 to 4.1 µM (≈ 1.56 to 2.5 µg/mL).

**Q.** And the MIC [6]?
**A.** Its MIC is 2.05 to 4.1 µM (≈ 1.25 to 2.5 µg/mL).

**Q.** And the MIC [7]?
**A.** Its MIC is 10.2 to 20.5 µM (≈ 6.25 to 12.5 µg/mL).

**Q.** What does the source list for `CC(C)c1cc2c(cc1Br)[C@@]1(C)CCC[C@@](C)(C(=O)O)[C@@H]1C/C2=N\OCCCNC(=O)c1ccc(Br)s1`?
**A.** MIC [1]: 2.38 to 3.82 µM (≈ 1.56 to 2.5 µg/mL); MIC [2]: 2.38 to 3.82 µM (≈ 1.56 to 2.5 µg/mL); MIC [3]: 4.78 µM (≈ 3.13 µg/mL); Activity [4]: inactive; MIC [5]: 2.38 to 3.82 µM (≈ 1.56 to 2.5 µg/mL); MIC [6]: 1.91 to 3.82 µM (≈ 1.25 to 2.5 µg/mL); MIC [7]: > 19.1 µM

**Q.** For `CC(C)c1cc2c(cc1Br)[C@@]1(C)CCC[C@@](C)(C(=O)O)[C@@H]1C/C2=N\OCCNC(=O)c1ccc(Br)s1`, which MIC [1] is on record?
**A.** Its MIC is 2.44 to 3.9 µM (≈ 1.56 to 2.5 µg/mL).

**Q.** And the MIC [2]?
**A.** The MIC was 2.44 to 3.9 µM (≈ 1.56 to 2.5 µg/mL).

**Q.** And the MIC [3]?
**A.** Its MIC is 4.89 µM (≈ 3.13 µg/mL).

**Q.** And the Activity [4]?
**A.** The Activity was “inactive”.

**Q.** What about the MIC [5] of the same molecule?
**A.** Its MIC is 2.44 to 3.9 µM (≈ 1.56 to 2.5 µg/mL).

**Q.** And the MIC [6]?
**A.** Its MIC is 3.9 µM (≈ 2.5 µg/mL).

**Q.** What about the MIC [7] of the same molecule?
**A.** The MIC was 4.89 to 9.76 µM (≈ 3.13 to 6.25 µg/mL).

**Q.** What does the source list for `CC(C)c1cc2c(cc1Br)[C@@]1(C)CCC[C@@](C)(C(=O)O)[C@@H]1C/C2=N\OCCCNC(=O)c1cccc(C(F)(F)F)c1`?
**A.** MIC [1]: 3.92 to 4.91 µM (≈ 2.5 to 3.13 µg/mL); MIC [2]: 4.91 µM (≈ 3.13 µg/mL); MIC [3]: 4.91 µM (≈ 3.13 µg/mL); Activity [4]: inactive; MIC [5]: 3.92 to 4.91 µM (≈ 2.5 to 3.13 µg/mL); MIC [6]: 1.96 to 3.92 µM (≈ 1.25 to 2.5 µg/mL); MIC [7]: > 19.6 µM

**Q.** What does the source list for `CC(C)c1cc2c(cc1Br)[C@@]1(C)CCC[C@@](C)(C(=O)O)[C@@H]1C/C2=N\OCCNC(=O)c1ccc(Cl)s1`?
**A.** MIC [1]: 1.56 to 2.5 µM (≈ 0.93 to 1.49 µg/mL); MIC [2]: 2.62 to 4.19 µM (≈ 1.56 to 2.5 µg/mL); MIC [3]: 4.19 µM (≈ 2.5 µg/mL); Activity [4]: inactive; MIC [5]: 2.62 to 4.19 µM (≈ 1.56 to 2.5 µg/mL); MIC [6]: 4.19 µM (≈ 2.5 µg/mL); MIC [7]: 5.25 to 10.5 µM (≈ 3.13 to 6.25 µg/mL)

**Q.** `CC(C)c1cc2c(cc1Br)[C@@]1(C)CCC[C@@](C)(C(=O)O)[C@@H]1C/C2=N\OCCNC(=O)c1cccc(C(F)(F)F)c1` was tested. Which MIC [1] did it give?
**A.** The MIC was 2.5 to 4.01 µM (≈ 1.56 to 2.5 µg/mL).

**Q.** What about the MIC [2] of the same molecule?
**A.** Its MIC is 2.5 to 4.01 µM (≈ 1.56 to 2.5 µg/mL).

**Q.** And the MIC [3]?
**A.** Its MIC is 5.02 µM (≈ 3.13 µg/mL).

**Q.** What about the Activity [4] of the same molecule?
**A.** Its Activity is “inactive”.

**Q.** And the MIC [5]?
**A.** Its MIC is 2.5 to 4.01 µM (≈ 1.56 to 2.5 µg/mL).

**Q.** And the MIC [6]?
**A.** Its MIC is 4.01 µM (≈ 2.5 µg/mL).

**Q.** What about the MIC [7] of the same molecule?
**A.** Its MIC is 5.02 µM (≈ 3.13 µg/mL).

**Q.** What does the source list for `CC(C)c1cc2c(cc1Br)[C@@]1(C)CCC[C@@](C)(C(=O)O)[C@@H]1C/C2=N\OCCCNC(=O)Cc1cccc(C(F)(F)F)c1`?
**A.** MIC [1]: 2.39 to 3.84 µM (≈ 1.56 to 2.5 µg/mL); MIC [2]: 1.92 to 2.39 µM (≈ 1.25 to 1.56 µg/mL); MIC [3]: 3.84 to 4.8 µM (≈ 2.5 to 3.13 µg/mL); Activity [4]: inactive; MIC [5]: 2.39 to 3.84 µM (≈ 1.56 to 2.5 µg/mL); MIC [6]: 1.92 to 3.84 µM (≈ 1.25 to 2.5 µg/mL); MIC [7]: > 19.2 µM
